{
  "source": "ChEMBL document CHEMBL3751796",
  "about": "“Structure-Based Discovery of Novel Cyclophilin A Inhibitors for the Treatment of Hepatitis C Virus Infections” (J Med Chem, 2015)",
  "key": {"Hepatitis C virus [1]": {"test_system": "Hepatitis C virus", "experiment": "Antiviral activity against HCV infected in human Huh7.5 cells assessed as inhibition of HCV-specific RNA by qRT-PCR method in presence of IFN-alpha", "format": "functional, organism-based", "conditions": "Hepacivirus hominis; Huh-7"}, "Hepatitis C virus [2]": {"test_system": "Hepatitis C virus", "experiment": "Antiviral activity against HCV infected in human Huh7.5 cells assessed as inhibition of IL-8 level by ELISA in presence of IFN-alpha", "format": "functional, organism-based", "conditions": "Hepacivirus hominis; Huh-7"}, "[3]": {"biological_target": "T1, Peptidyl-prolyl cis-trans isomerase A (Homo sapiens, UniProt P62937)"}, "Hepatitis C virus [4]": {"test_system": "Hepatitis C virus", "experiment": "Antiviral activity against HCV genotype 1b Con1 infected in human Huh7.5 cells assessed as stimulation of IRF9 expression at 2 uM incubated up to 96 hrs by Western blot analysis", "format": "functional, organism-based", "conditions": "Hepacivirus hominis, isolate Con1, Huh-7, TDE = time-dependent effect"}, "Mus musculus [5]": {"test_system": "Mus musculus", "experiment": "Toxicity in NOD/SCID mouse assessed as body weight change at 50 mg/kg, ip measured up to 14 days", "format": "organism-based", "conditions": "in vivo, 336 h"}, "Hepatitis C virus [6]": {"test_system": "Hepatitis C virus", "experiment": "Antiviral activity against HCV genotype 1b Con1 infected in human Huh7 cells xenografted in immunodeficient NOD/SCID mouse assessed as inhibition of NS5A expression in liver at 50 mg/kg, ip up to 14 days by Western blot analysis", "format": "functional, organism-based", "conditions": "Hepacivirus hominis, isolate Con1, Huh-7", "how_it_was_run": "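Liver tissue from NOD/SCID mice engrafted with Huh7 Con1b replicon cells and dosed ip at 50 mg/kg for 14 days (5 per group). NS5A protein read by SDS-PAGE Western blot with chemiluminescence detection.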"}, "Hepatitis C virus [7]": {"test_system": "Hepatitis C virus", "experiment": "Antiviral activity against HCV genotype 1b Con1 infected in human Huh7.5 cells assessed as upregulation of IFN-alpha mRNA expression incubated up to 96 hrs by qRT-PCR method", "format": "functional, organism-based", "conditions": "Hepacivirus hominis; isolate Con1; Huh-7", "how_it_was_run": "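mRNA measured by SYBR Green qRT-PCR using the 2^−ΔΔCT method, normalized to GAPDH and expressed as fold change vs controls.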"}, "Hepatitis C virus [8]": {"test_system": "Hepatitis C virus", "experiment": "Antiviral activity against HCV infected in human Huh7.5 cells assessed as inhibition of HCV-specific RNA by qRT-PCR method in presence of ribavirin", "format": "functional, organism-based", "conditions": "Hepacivirus hominis; Huh-7"}, "Hepatitis C virus [9]": {"test_system": "Hepatitis C virus", "experiment": "Antiviral activity against HCV genotype 1b Con1 infected in human Huh7.5 cells assessed as inhibition of NS5A expression at 2 uM by DAPI staining based confocal microscopy", "format": "functional, organism-based", "conditions": "Hepacivirus hominis, isolate Con1, Huh-7", "how_it_was_run": "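Con1b replicon cells treated at 2 μM. Stained with Alexa red anti-NS5A and Alexa green anti-NS5B antibodies plus DAPI, then imaged by confocal microscopy for colocalization. Images representative of at least three experiments.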"}, "[10]": {"experiment": "Cytotoxicity against HCV genotype 1b Con1 infected human Huh7.5 cells expressing GFP-fused NS5A assessed as reduction in cell viability measured 72 hrs post infection by hoechst 33342 staining based confocal microscopy", "design": "species or system Huh-7", "how_it_was_run": "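Huh7 replicon cells expressing NS5A-GFP seeded at 2 × 10^3/well and left overnight, then given serially diluted compound. At 72 h, fixed in 2% PFA and nuclei stained with Hoechst 33342 (10 μg/mL). Automated confocal imaging: GFP-positive cells give activity, nuclei counts give cytotoxicity. EC50/CC50 from nonlinear regression.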"}, "Mus musculus [11]": {"species": "Mus musculus", "experiment": "Inhibition of calcium-dependent calcineurin phosphatase activity in ionomycin-stimulated BALB/c mouse splenocytes assessed as reduction in dephosphorylation of R2 phosphopeptide at 1 to 10 uM preincubated for 20 hrs followed by ionomycin stimulation measured after 4 hrs", "how_it_was_run": "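Mouse splenocytes (2 × 10^6 cells/well) were incubated with compound for 20 h, then stimulated with 1 μg/mL ionomycin for another 4 h or left unstimulated. Calcineurin activity was measured by dephosphorylation of RII phosphopeptide using a cellular activity kit.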"}, "Hepatitis C virus [12]": {"test_system": "Hepatitis C virus", "experiment": "Antiviral activity against HCV genotype 1b Con1 infected in human Huh7.5 cells assessed as inhibition of NS5A expression in total cell lysate at 2 uM by Western blot analysis", "format": "functional, organism-based", "conditions": "Hepacivirus hominis, isolate Con1, Huh-7", "how_it_was_run": "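Con1b replicon cells treated with 2 μM. Total lysates, and a membrane fraction prepared by hypotonic buffer, dounce homogenization, 220g spin and then 68 000g for 1 h at 4 °C, analyzed by Western blot for NS5A and NS5B.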"}, "[13]": {"biological_target": "T1, Peptidyl-prolyl cis-trans isomerase A", "experiment": "Inhibition of human Cyclophilin A interaction with HCV genotype 1b Con1 NS5A in human Huh7.5 cells after 72 hrs by mammalian two-hybrid assay", "format": "cell-based", "conditions": "Huh-7"}},
  "note": "The source made the active and inactive calls. The calls are words filed in the database; no cut-off is given here.",
  "data": [
    {"smiles": "COc1cc(C(C(=O)NC2CCCCC2)N(C(=O)Cc2c[nH]c3ccccc23)c2ccc(C(C)C)cc2)cc(OC)c1OC", "note": "(stereo not drawn)", "values": [
      {"measurement": "inhibition", "setting": "Hepatitis C virus [1]", "result": "Active"},
      {"measurement": "inhibition", "setting": "Hepatitis C virus [2]", "result": "Active"},
      {"measurement": "Kd", "setting": "[3]", "result": 0.57, "unit": "µM"},
      {"measurement": "Activity", "setting": "Hepatitis C virus [4]", "result": "tde"},
      {"measurement": "Activity", "setting": "Mus musculus [5]", "result": "Non-toxic"},
      {"measurement": "inhibition", "setting": "Hepatitis C virus [6]", "result": "Active"},
      {"measurement": "Activity", "setting": "Hepatitis C virus [7]", "result": "Active"},
      {"measurement": "inhibition", "setting": "Hepatitis C virus [8]", "result": "Active"},
      {"measurement": "inhibition", "setting": "Hepatitis C virus [9]", "result": "Active"},
      {"measurement": "CC50 at 72 h", "setting": "[10]", "result": 12.4, "unit": "µM"},
      {"measurement": "inhibition", "setting": "Mus musculus [11]", "result": "inactive"},
      {"measurement": "inhibition", "setting": "Hepatitis C virus [12]", "result": "Active"},
      {"measurement": "inhibition", "setting": "[13]", "result": "Active"}
    ]}
  ]
}
